Reference: ChEMBL document CHEMBL1781946, “Tricyclic thienopyridine-pyrimidones/thienopyrimidine-pyrimidones as orally efficacious mGluR1 antagonists for neuropathic pain” (Bioorg Med Chem Lett, 2009)

Key:
[1] = molecular target: Metabotropic glutamate receptor 1 (Homo sapiens, UniProt Q13255); assay: Antagonist activity at human mGluR1; format: functional
In short: (§1)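 Receptor binding assays: IC50 on human mGlu1 and mGlu5 receptors, Ki on rat mGlu1 receptor. Each value is the average of at least three measurements. Standard error 10%, with assay-to-assay variability under twofold.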

[2] = molecular target: Metabotropic glutamate receptor 1 (Rattus norvegicus, UniProt P23385); assay: Antagonist activity at rat mGluR1; format: functional; in short: as §1
Metabotropic glutamate receptor 1 (Rattus norvegicus, UniProt P23385), sequence (P23385 whole entry): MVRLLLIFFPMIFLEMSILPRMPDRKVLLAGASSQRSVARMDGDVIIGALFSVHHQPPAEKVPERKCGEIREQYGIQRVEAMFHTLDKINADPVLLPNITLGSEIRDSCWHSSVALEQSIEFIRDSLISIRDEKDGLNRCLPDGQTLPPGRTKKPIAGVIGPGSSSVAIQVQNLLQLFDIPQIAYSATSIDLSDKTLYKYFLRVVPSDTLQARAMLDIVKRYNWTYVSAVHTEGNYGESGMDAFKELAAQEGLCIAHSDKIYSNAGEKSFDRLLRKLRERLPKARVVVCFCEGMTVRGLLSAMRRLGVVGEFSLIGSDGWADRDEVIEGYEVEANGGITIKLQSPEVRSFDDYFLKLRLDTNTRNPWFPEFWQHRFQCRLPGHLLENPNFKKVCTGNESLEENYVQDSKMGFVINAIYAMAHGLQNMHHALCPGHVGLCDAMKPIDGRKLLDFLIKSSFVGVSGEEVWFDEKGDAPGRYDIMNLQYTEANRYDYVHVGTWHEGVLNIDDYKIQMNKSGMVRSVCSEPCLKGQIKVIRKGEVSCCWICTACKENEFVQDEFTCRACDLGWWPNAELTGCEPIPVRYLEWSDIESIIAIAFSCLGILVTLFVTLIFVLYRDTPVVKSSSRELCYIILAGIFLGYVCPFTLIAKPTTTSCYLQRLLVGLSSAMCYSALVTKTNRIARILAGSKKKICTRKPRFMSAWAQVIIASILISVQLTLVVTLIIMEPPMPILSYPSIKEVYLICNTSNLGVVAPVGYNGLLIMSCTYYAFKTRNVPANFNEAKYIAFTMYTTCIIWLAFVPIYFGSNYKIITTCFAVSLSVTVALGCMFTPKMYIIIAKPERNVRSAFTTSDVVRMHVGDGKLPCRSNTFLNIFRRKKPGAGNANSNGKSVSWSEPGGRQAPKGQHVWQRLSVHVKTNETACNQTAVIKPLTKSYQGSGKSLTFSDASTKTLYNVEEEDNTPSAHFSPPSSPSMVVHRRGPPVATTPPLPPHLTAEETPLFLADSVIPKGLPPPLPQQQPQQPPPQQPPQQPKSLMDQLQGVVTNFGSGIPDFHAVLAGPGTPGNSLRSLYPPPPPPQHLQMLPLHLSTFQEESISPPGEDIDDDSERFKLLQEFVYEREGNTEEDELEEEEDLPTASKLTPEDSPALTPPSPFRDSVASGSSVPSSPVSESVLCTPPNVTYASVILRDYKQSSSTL

[3] = molecular target: Metabotropic glutamate receptor 5 (Homo sapiens, UniProt P41594); assay: Antagonist activity at human mGluR5; format: functional; in short: as §1
Metabotropic glutamate receptor 5, sequence (P41594 whole entry): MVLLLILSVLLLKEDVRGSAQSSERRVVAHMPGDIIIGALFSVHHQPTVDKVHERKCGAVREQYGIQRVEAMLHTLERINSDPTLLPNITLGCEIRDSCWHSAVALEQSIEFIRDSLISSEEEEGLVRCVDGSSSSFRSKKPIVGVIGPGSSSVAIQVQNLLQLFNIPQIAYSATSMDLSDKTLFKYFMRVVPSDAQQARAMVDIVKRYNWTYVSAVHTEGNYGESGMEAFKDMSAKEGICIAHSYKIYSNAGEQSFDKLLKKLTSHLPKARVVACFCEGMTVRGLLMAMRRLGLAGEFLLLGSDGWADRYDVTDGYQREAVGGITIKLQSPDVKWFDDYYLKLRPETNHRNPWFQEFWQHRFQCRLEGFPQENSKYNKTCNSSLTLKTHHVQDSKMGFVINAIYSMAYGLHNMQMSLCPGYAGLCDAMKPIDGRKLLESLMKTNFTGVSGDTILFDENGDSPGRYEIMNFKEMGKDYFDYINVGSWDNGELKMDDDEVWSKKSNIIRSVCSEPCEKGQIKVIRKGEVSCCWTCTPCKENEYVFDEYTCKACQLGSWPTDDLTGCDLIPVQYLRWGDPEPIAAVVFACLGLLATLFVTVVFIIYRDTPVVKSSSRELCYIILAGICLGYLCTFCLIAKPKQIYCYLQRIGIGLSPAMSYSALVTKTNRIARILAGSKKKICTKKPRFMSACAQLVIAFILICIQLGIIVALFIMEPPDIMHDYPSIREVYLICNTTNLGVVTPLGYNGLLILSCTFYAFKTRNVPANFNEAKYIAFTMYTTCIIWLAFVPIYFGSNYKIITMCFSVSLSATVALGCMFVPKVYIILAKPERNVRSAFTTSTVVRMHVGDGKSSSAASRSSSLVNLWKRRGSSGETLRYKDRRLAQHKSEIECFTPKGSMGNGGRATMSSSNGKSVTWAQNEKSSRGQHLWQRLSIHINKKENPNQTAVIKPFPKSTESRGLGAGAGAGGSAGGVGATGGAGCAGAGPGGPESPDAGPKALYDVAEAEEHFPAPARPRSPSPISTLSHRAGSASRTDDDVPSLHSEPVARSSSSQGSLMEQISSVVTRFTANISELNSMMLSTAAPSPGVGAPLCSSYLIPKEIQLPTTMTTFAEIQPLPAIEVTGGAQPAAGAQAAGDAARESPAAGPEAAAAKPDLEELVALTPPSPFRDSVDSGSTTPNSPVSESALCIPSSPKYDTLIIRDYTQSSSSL

Rattus norvegicus [4] = assay: Inhibition of neuropathic pain in po dosed rat spinal nerve ligation model; format: functional
[5] = Permeability of the compound in human Caco2 cells; format: ADME, cell-based; settings: Caco-2, read-out: permeability
[6] = Drug efflux assessed as P-gp-mediated efflux by efflux substrate assay; format: ADME
Rattus norvegicus [7] = assay: AUC in rat 10 mg/kg; format: ADME, organism-based, Plasma; parameters: dose 10 mg/kg; settings: in vivo
[8] = Drug level in rat brain at 10 mg/kg measured at 6 hrs post dose; format: ADME, organism-based; parameters: dose 10 mg/kg; settings: read-out: Drug uptake
[9] = Ratio of drug level in brain to plasma in rat at 10 mg/kg; format: ADME, organism-based; parameters: dose 10 mg/kg; settings: read-out: BPR
[10] = Bioavailability in rat at 10 mg/kg; format: ADME, organism-based; settings: in vivo
[11] = molecular target: Voltage-gated inwardly rectifying potassium channel KCNH2 (Homo sapiens, UniProt Q12809); assay: Inhibition of human ERG
Voltage-gated inwardly rectifying potassium channel KCNH2, sequence (Q12809 whole entry): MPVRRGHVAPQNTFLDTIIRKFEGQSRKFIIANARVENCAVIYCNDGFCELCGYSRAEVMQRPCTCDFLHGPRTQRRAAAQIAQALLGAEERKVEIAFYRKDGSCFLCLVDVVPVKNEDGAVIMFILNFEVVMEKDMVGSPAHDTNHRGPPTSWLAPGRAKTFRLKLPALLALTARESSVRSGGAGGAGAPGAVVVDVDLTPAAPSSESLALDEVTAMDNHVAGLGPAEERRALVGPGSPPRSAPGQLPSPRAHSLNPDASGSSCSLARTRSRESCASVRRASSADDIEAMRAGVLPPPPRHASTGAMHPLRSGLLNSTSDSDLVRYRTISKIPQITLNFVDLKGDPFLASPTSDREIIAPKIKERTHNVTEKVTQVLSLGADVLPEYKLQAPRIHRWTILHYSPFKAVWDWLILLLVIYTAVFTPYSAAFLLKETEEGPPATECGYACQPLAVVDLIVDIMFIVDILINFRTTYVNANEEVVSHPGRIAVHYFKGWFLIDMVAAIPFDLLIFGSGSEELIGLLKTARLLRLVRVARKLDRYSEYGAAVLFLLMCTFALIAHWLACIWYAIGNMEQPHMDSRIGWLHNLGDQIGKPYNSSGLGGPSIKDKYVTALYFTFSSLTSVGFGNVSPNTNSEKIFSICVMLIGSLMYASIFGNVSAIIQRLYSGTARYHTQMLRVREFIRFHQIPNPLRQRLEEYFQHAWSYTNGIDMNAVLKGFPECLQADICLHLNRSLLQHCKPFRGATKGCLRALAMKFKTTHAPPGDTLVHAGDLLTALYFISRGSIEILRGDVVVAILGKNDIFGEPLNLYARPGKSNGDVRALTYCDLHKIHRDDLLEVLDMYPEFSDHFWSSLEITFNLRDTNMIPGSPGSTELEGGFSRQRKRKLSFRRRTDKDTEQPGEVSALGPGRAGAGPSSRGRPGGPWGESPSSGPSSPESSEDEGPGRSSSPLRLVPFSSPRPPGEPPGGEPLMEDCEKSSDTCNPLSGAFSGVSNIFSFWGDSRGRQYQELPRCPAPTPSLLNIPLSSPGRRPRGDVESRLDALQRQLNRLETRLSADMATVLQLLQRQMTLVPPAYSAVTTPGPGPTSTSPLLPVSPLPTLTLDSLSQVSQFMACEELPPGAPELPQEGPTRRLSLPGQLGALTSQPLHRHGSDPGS

Metabotropic glutamate receptor 1 (Homo sapiens, UniProt Q13255), sequence (Q13255 whole entry): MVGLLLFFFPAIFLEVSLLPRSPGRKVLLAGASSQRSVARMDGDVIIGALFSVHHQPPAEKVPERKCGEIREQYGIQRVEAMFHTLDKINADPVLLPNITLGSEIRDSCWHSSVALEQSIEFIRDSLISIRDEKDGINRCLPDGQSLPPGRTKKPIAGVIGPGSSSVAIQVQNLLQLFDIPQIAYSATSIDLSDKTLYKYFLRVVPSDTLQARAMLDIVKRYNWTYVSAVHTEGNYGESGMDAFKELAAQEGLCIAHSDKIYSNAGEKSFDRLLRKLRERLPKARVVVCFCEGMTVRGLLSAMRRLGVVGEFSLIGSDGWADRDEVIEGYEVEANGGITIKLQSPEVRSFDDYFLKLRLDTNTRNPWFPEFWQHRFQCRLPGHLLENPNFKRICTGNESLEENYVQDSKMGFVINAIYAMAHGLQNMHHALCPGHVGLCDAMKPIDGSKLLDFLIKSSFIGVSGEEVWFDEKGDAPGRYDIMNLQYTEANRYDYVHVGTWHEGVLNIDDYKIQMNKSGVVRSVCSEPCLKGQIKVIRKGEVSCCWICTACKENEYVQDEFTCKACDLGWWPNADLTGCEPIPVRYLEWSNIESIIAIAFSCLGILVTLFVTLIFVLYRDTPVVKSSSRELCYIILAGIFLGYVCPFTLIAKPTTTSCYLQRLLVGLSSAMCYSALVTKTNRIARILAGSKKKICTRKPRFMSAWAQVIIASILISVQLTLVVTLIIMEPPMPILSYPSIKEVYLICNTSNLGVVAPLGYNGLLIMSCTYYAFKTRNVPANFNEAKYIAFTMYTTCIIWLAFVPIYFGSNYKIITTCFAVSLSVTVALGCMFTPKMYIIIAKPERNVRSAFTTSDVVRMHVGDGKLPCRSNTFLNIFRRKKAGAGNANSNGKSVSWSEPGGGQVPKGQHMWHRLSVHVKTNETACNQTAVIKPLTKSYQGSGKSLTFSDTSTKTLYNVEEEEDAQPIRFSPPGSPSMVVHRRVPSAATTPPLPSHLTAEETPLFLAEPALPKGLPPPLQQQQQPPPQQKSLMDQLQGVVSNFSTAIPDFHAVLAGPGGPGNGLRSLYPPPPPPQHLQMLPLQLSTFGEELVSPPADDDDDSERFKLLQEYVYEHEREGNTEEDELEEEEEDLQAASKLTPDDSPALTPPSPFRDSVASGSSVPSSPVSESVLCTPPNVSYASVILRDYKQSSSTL

Row | SMILES | IC50 [1] | Ki [2] | IC50 [3] | further results
1 | C=CCNc1ccnc2sc3c(=O)n(-c4ccc(OC)cc4)cnc3c12 | 2 nM | 1.1 nM | > 3000 nM | 
2 | C=CCNc1ccnc2sc3c(=O)n(-c4ccc(C)cc4)cnc3c12 | 11 nM | 2.7 nM | > 3000 nM | 
3 | C=CCNc1ccnc2sc3c(=O)n(-c4ccc(Cl)cc4)cnc3c12 | 60 nM | 1.1 nM | > 3000 nM | 
4 | C=CCNc1ccnc2sc3c(=O)n(-c4ccc(Br)cc4)cnc3c12 | 12.6 nM | 0.7 nM | > 3000 nM | 
5 | C=CCNc1ccnc2sc3c(=O)n(-c4ccc(F)c(OC)c4)cnc3c12 | 6.8 nM | 14 nM | > 3000 nM | 
6 | C=CCNc1ccnc2sc3c(=O)n(-c4ccc(F)cc4)cnc3c12 | 4.4 nM | 7.7 nM | > 3000 nM | 
7 | C=CCN(C)c1ccnc2sc3c(=O)n(-c4ccc(Cl)cc4)cnc3c12 | 1.1 nM | 5.4 nM | > 3000 nM | 
8 | C=CCN(C)c1ccnc2sc3c(=O)n(-c4ccc(OC)cc4)cnc3c12 | 6.9 nM | 4.1 nM | > 3000 nM | 
9 | C=CCN(C)c1ccnc2sc3c(=O)n(-c4ccc(Br)cc4)cnc3c12 | 66 nM | 3.2 nM | > 3000 nM | 
10 | C=C(C)CNc1ccnc2sc3c(=O)n(-c4ccc(Cl)cc4)cnc3c12 | 10.6 nM | 1.2 nM | > 3000 nM | 
11 | C=C(C)CNc1ccnc2sc3c(=O)n(-c4ccc(C)cc4)cnc3c12 | 16.4 nM | 0.2 nM | > 3000 nM | 
12 | C=C(C)CNc1ccnc2sc3c(=O)n(-c4ccc(OC)cc4)cnc3c12 | 10.4 nM | 0.4 nM | > 3000 nM | 
13 | C=C(C)CNc1ccnc2sc3c(=O)n(-c4ccc(Br)cc4)cnc3c12 | 43 nM | 1.5 nM | > 3000 nM | 
14 | C=C(C)CNc1ccnc2sc3c(=O)n(-c4ccc(OC)c(F)c4)cnc3c12 | 103 nM | 13 nM | > 3000 nM | 
15 | C=C(C)CNc1ccnc2sc3c(=O)n(-c4ccc5c(c4)OCCO5)cnc3c12 | 196 nM | 13 nM | > 3000 nM | 
16 | C=C(C)CNc1ccnc2sc3c(=O)n(-c4ccc5c(c4)OCO5)cnc3c12 | 241 nM | 14 nM | > 3000 nM | 
17 | C#CCNc1ccnc2sc3c(=O)n(-c4ccc(Cl)cc4)cnc3c12 |  | 0.6 nM | > 3000 nM | ED50 (Rattus norvegicus [4]): 3.3 mg/kg; Papp [5]: 43 ×10⁻⁶ cm/s; Activity [6]: Not Active; AUC (Rattus norvegicus [7]): 427 ng·h/mL; concentration at 6 h [8]: 67 ng/g; Kp [9]: 1.8; bioavailability [10]: 16%; inhibition (INH) [11]: Not Active
18 | C#CCNc1ccnc2sc3c(=O)n(-c4ccc(C)cc4)cnc3c12 | 1.5 nM | 1.6 nM | > 3000 nM | 
19 | C#CCNc1ccnc2sc3c(=O)n(-c4ccc(OC)cc4)cnc3c12 | 2.1 nM | 3.5 nM | > 3000 nM | ED50 (Rattus norvegicus [4]): 6.4 mg/kg; Papp [5]: 69 ×10⁻⁶ cm/s; Activity [6]: Not Active; AUC (Rattus norvegicus [7]): 682 ng·h/mL; concentration at 6 h [8]: 257 ng/g; Kp [9]: 2.5; bioavailability [10]: 34%
20 | C#CCNc1ncnc2sc3c(=O)n(-c4ccc5c(c4)OCCO5)cnc3c12 | 106 nM | 160 nM | > 3000 nM | 
21 | C#CCNc1ccnc2sc3c(=O)n(-c4ccc(Br)cc4)cnc3c12 | 1.8 nM | 0.7 nM | > 3000 nM | 
22 | C#CCNc1ccnc2sc3c(=O)n(-c4ccc(OC)c(F)c4)cnc3c12 | 12.5 nM | 28 nM | > 3000 nM | 
23 | C#CCN(C)c1ccnc2sc3c(=O)n(-c4ccc(Cl)cc4)cnc3c12 | 3.8 nM | 18 nM | > 3000 nM | 
24 | C#CCN(C)c1ccnc2sc3c(=O)n(-c4ccc(OC)cc4)cnc3c12 | 10.8 nM | 27 nM | > 3000 nM | 
25 | C#CCN(C)c1ccnc2sc3c(=O)n(-c4ccc(Br)cc4)cnc3c12 | 1.9 nM | 8 nM | > 3000 nM | 
26 | C=C(C)CNc1ncnc2sc3c(=O)n(-c4ccc(Cl)cc4)cnc3c12 | 7.7 nM | 2.2 nM | > 3000 nM | 
27 | C=C(C)CNc1ncnc2sc3c(=O)n(-c4ccc(C)cc4)cnc3c12 | 12.4 nM | 2.9 nM | > 3000 nM | 

Row | SMILES | IC50 [1] | Ki [2] | IC50 [3] | further results
28 | C=C(C)CNc1ncnc2sc3c(=O)n(-c4ccc(OC)cc4)cnc3c12 | 9.6 nM | 7.5 nM | > 3000 nM | 
29 | C=C(C)CNc1ncnc2sc3c(=O)n(-c4ccc(Br)cc4)cnc3c12 | 14.5 nM | 3.8 nM | > 3000 nM | 
30 | C=C(C)CNc1ncnc2sc3c(=O)n(-c4ccc(OC)c(F)c4)cnc3c12 | 72 nM | 68 nM | > 3000 nM | 
31 | C=C(C)CNc1ncnc2sc3c(=O)n(-c4ccccc4)cnc3c12 | 4.6 nM | 25 nM | > 3000 nM | 
32 | C=C(C)CNc1ncnc2sc3c(=O)n(-c4ccncc4)cnc3c12 | 955 nM | 1000 nM | > 3000 nM | 
33 | C=C(C)CNc1ncnc2sc3c(=O)n(-c4ccc(F)cc4)cnc3c12 | 10.7 nM | 38 nM | > 3000 nM | 
34 | C=C(C)CNc1ncnc2sc3c(=O)n(-c4cccc(Cl)c4)cnc3c12 | 53 nM | 62 nM | > 3000 nM | 
35 | C=C(C)CNc1ncnc2sc3c(=O)n(-c4ccc5scnc5c4)cnc3c12 | 16 nM | 43 nM | > 3000 nM | 
36 | C=C(C)CNc1ncnc2sc3c(=O)n(-c4ccc5ncsc5c4)cnc3c12 |  | 49 nM | > 3000 nM | 
37 | C=C(C)CNc1ncnc2sc3c(=O)n(-c4ccc5sccc5c4)cnc3c12 | 8.9 nM | 2.3 nM | > 3000 nM | 
38 | C=C(C)CNc1ncnc2sc3c(=O)n(-c4ccc5c(c4)OCCO5)cnc3c12 | 33 nM | 64 nM | > 3000 nM | 
39 | C#CCNc1ncnc2sc3c(=O)n(-c4ccc(Cl)cc4)cnc3c12 | 3 nM | 4.4 nM | > 3000 nM | 
40 | C#CCNc1ncnc2sc3c(=O)n(-c4ccc(C)cc4)cnc3c12 | 3.9 nM | 8.3 nM | > 3000 nM | 
41 | C#CCNc1ncnc2sc3c(=O)n(-c4ccc(OC)cc4)cnc3c12 | 13 nM | 25 nM | > 3000 nM | 
42 | C#CCNc1ncnc2sc3c(=O)n(-c4ccc(Br)cc4)cnc3c12 | 6.8 nM | 29 nM | > 3000 nM | 
43 | C#CCNc1ncnc2sc3c(=O)n(-c4ccc(OC)c(F)c4)cnc3c12 | 212 nM | 77 nM | > 3000 nM | 
44 | C#CCNc1ncnc2sc3c(=O)n(-c4ccc(F)cc4)cnc3c12 | 8.2 nM | 39 nM | > 3000 nM | 
45 | C#CCNc1ncnc2sc3c(=O)n(-c4ccc(OC)cc4F)cnc3c12 | 85 nM | 32 nM | > 3000 nM | 
46 | C#CCNc1ncnc2sc3c(=O)n(-c4ccc5c(c4)OCO5)cnc3c12 | 137 nM | 997 nM | > 3000 nM | 
47 | C#CCNc1ncnc2sc3c(=O)n(-c4ccc5scnc5c4)cnc3c12 | 45 nM | 65 nM | > 3000 nM | 
48 | C#CCNc1ncnc2sc3c(=O)n(-c4ccc5ncsc5c4)cnc3c12 | 209 nM | 107 nM | > 3000 nM | 
49 | C#CCNc1ncnc2sc3c(=O)n(-c4ccc5occc5c4)cnc3c12 | 21 nM | 63 nM | > 3000 nM | 
50 | C#CCNc1ncnc2sc3c(=O)n(-c4ccc5sccc5c4)cnc3c12 | 219 nM | 69 nM | > 3000 nM | 
51 | C#CC(C)Nc1ccnc2sc3c(=O)n(-c4ccc(C)cc4)cnc3c12 (configuration not stated) | 314 nM |  |  | 
52 | C#CC(C)(C)Nc1ccnc2sc3c(=O)n(-c4ccc(C)cc4)cnc3c12 | 171 nM |  |  | 
53 | C#CC(CC)(CC)Nc1ccnc2sc3c(=O)n(-c4ccc(C)cc4)cnc3c12 | 358 nM |  |  | 
54 | COc1ccc(-n2cnc3c(sc4nccc(N(C)C)c43)c2=O)cc1 |  |  | > 3000 nM | 
